Drawing on ChEMBL document CHEMBL1154706, “Novel substituted and fused pyrrolizine derivatives: synthesis, anti-inflammatory and ulcerogenecity studies” (Eur J Med Chem, 2010), this text covers UI for 13 molecules.

SMILES strings stand for the structures.

In the series the test system is Rattus norvegicus. Put plainly: Gastrointestinal toxicity in albino rat assessed ulcer index at 39.23 […], po. Format: organism-based. The following applies: in vivo. Summed up: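 Adult albino rats of both sexes (120–150 g), five per group, fasted 20 h before dosing. Compounds given orally as a suspension in 1% Tween; controls received vehicle. Dosed on three consecutive days with fasting/feeding cycles, then killed on day 4. Stomach opened along the greater curvature and rinsed with saline. Red spots counted and severity scored 0–4. Ulcer index derived from % incidence/10, mean ulcer number and mean severity.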
The molecule `O=C(O)CCc1nc(=O)c2c3n(c(C(=O)Nc4ccc(Cl)cc4)c2[nH]1)CCC3` had a UI of 15.66.

Consider `CC(C(=O)Nc1c(C#N)c2n(c1C(=O)Nc1ccccc1)CCC2)c1cccc(C(=O)c2ccccc2)c1` (racemic), for which the UI amounted to 0.

In the case of `CC(C)Cc1ccc(C(C)C(=O)Nc2c(C#N)c3n(c2C(=O)Nc2ccccc2)CCC3)cc1` (racemic), the UI is 0.

Consider `O=C(O)/C=C\c1nc(=O)c2c3n(c(C(=O)Nc4ccccc4)c2[nH]1)CCC3`, for which the UI is on record as 17.46.

For `O=C(c1ccccc1)c1ccc2n1CCC2C(=O)O` (stereo not drawn) [KETOROLAC], the UI was found to be 11.6.

Consider `Cc1ccc(NC(=O)c2c(NC(=O)C(C)c3cccc(C(=O)c4ccccc4)c3)c(C#N)c3n2CCC3)cc1` (racemic), for which the UI is 3.6.

For the molecule `CC(C)Cc1ccc(C(C)C(=O)Nc2c(C#N)c3n(c2C(=O)Nc2ccc(Cl)cc2)CCC3)cc1` (racemic), the UI is 0.

For the molecule `Cc1ccc(NC(=O)c2c3[nH]c(CCC(=O)O)nc(=O)c3c3n2CCC3)cc1`, the UI is on record as 17.91.

`Cc1ccc(NC(=O)c2c(NC(=O)C(C)c3ccc(CC(C)C)cc3)c(C#N)c3n2CCC3)cc1` (racemic): the UI was determined as 3.2.

Consider `O=C(O)CCc1nc(=O)c2c3n(c(C(=O)Nc4ccccc4)c2[nH]1)CCC3`, for which the UI is given as 16.66.

As to `O=C(O)/C=C\c1nc(=O)c2c3n(c(C(=O)Nc4ccc(Cl)cc4)c2[nH]1)CCC3`, the UI is recorded as 17.09.

`CC(C(=O)Nc1c(C#N)c2n(c1C(=O)Nc1ccc(Cl)cc1)CCC2)c1cccc(C(=O)c2ccccc2)c1` (racemic) came in with a UI of 3.6.

As for `Cc1ccc(NC(=O)c2c3[nH]c(/C=C\C(=O)O)nc(=O)c3c3n2CCC3)cc1`, the UI worked out at 18.3.
